# Experimental data from paper PMC2193291 (The Journal of Experimental Medicine, 2000).
# Like-named read-outs stand apart in the source and are kept apart here.
# Legend:
# cRaf = cRaf (Homo sapiens, UniProt P04049); format: cell-based
# Procedure, shortened: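 COS-7 cells transfected with Flag-cRaf by calcium phosphate, kept 2 d in serum-free phenol-red-free DME, then given retinoids and/or scavengers (100 mM sodium azide, 1 mM N-acetylcysteine). UVB-irradiated at 400 μw/cm2 and incubated at 37°C for set times. Flag-Raf pulled down with anti-Flag M2 and washed in 0.5 M NaCl. Kinase reaction: 200 ng His-MEK(K97M), 60 μM ATP plus [γ-32P]ATP, 20 min, 30°C.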
# [1] = target: Human cRaf-1 C1 ZiF domain (Homo sapiens, UniProt P04049); test: Retinoid binding by quenching of intrinsic protein
# [2] = target: Human PKCα C1B ZiF domain (Homo sapiens, UniProt P17252); test: Retinol binding by trp fluorescence quench, Gst fusion protein
# Procedure, shortened: (§1)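 Gst-ZiF fusions expressed in E. coli BL21/DE3 and purified on glutathione-agarose to >90%. Constructs: Drosophila C1A aa 40–101; C1B aa 105–261 plus trp 262; Vav aa 464–518 plus trp 519. Protein at 250 nM in helium-degassed PBS, titrated stepwise with all-trans retinol from a methanol stock. Trp emission 330 nm (excitation 280 nm), corrected for inner filtering. Kd from nonlinear fit over at least four independent measurements.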
# PKCα = PKCα (Mus musculus, UniProt P20444); test: PKCα immunoprecipitation/kinase assay of H2O2-activated 3T3 cells; format: cell-based
# Procedure, shortened: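 3T3 cells retinol-depleted, some repleted 12 h with 2 μM retinol, then activated 10 min with graded H2O2 doses without staurosporine. Detergent lysates immunoprecipitated with PKCα antibody. Kinase activity measured in washed immunoprecipitates with H1 histone as substrate. Normalized data from six independent H2O2 titrations.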
# [3] = target: Drosophila PKC C1B ZiF domain (Drosophila melanogaster, UniProt P05130); test: Retinol binding by trp fluorescence quench, Gst fusion protein
# Procedure, shortened: as §1
# [4] = test system: cRaf/MAPK (ERK1 and 2 phosphorylation); test: Oxidative; format: cell-based; settings: 3T3 cells, 2 μM retinol
# [5] = target: Drosophila PKC C1A ZiF domain (Drosophila melanogaster, UniProt P05130); test: Retinol binding by trp fluorescence quench, Gst fusion protein
# Procedure, shortened: as §1
# [6] = target: Human PKCδ C1A ZiF domain (Homo sapiens, UniProt Q05655); test: as above
# Procedure, shortened: as §1
# [7] = target: T1, Human PKCμ C1B ZiF domain (Homo sapiens, UniProt Q15139); test: as above
# T1 sequence (Q15139 270-320 limits assumed): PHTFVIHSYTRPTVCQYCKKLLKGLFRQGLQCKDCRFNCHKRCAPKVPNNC
# Procedure, shortened: as §1
# [8] = target: Human PKCα C1A ZiF domain (Homo sapiens, UniProt P17252); test: as above
# Procedure, shortened: as §1
# Human Vav C1 ZiF domain = target: T2, Human Vav C1 ZiF domain (Homo sapiens, UniProt P15498); test: as above
# T2 sequence (P15498 with tags, fused parts or gaps): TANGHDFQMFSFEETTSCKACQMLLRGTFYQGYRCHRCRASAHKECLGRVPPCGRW
# Procedure, shortened: as §1
# [9] = target: Human PKCδ C1B ZiF domain (Homo sapiens, UniProt Q05655); test: Retinol binding by trp fluorescence quench, Gst fusion protein
# [10] = target: T3, Human PKCμ C1A ZiF domain (Homo sapiens, UniProt Q15139); test: Retinol binding by trp fluorescence quench, Gst fusion protein
# T3 sequence (Q15139 146-196 limits assumed): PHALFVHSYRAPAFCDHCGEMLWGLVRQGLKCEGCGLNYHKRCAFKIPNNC
# Procedure, shortened: as §1
# [11] = target: T4, S. cerevisiae PKC C1B ZiF domain (Saccharomyces cerevisiae, UniProt P24583); test: as above
# T4 sequence (P24583 481-531 limits assumed): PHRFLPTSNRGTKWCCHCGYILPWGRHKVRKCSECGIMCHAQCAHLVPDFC
# Procedure, shortened: as §1
# Human PKCζ C1 ZiF domain = target: T5, Human PKCζ C1 ZiF domain (Homo sapiens, UniProt Q05513); test: Retinol binding by trp fluorescence quench, Gst fusion protein
# T5 sequence (Q05513 130-180 limits assumed): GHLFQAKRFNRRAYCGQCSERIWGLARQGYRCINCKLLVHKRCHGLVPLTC
# [12] = target: Gst-Raf ZiF (human cRaf-1 ZiF domain) (Homo sapiens, UniProt P04049); test: Retinol binding by fluorescence resonance energy transfer
# [13] = target: T6, S. cerevisiae PKC C1A ZiF domain (Saccharomyces cerevisiae, UniProt P24583); test: Retinol binding by trp fluorescence quench, Gst fusion protein
# T6 sequence (P24583 414-461 limits assumed): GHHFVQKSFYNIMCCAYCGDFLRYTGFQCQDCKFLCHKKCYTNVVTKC
# MAPK (phospho-ERK) = test: Peroxide activation of endogenous MAPK in Jurkat cells, phospho-ERK Western blot; format: cell-based; settings: 100 μM H2O2, different concentrations of retinol
# Procedure, shortened: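 Jurkat cells grown serum-free and retinol-free, then given varying retinol concentrations. Activated 15 min later for 10 min with 100 μM H2O2. Endogenous MAPK activity read as phospho-ERK on Western blots.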
# cRaf, sequence (P04049 whole entry): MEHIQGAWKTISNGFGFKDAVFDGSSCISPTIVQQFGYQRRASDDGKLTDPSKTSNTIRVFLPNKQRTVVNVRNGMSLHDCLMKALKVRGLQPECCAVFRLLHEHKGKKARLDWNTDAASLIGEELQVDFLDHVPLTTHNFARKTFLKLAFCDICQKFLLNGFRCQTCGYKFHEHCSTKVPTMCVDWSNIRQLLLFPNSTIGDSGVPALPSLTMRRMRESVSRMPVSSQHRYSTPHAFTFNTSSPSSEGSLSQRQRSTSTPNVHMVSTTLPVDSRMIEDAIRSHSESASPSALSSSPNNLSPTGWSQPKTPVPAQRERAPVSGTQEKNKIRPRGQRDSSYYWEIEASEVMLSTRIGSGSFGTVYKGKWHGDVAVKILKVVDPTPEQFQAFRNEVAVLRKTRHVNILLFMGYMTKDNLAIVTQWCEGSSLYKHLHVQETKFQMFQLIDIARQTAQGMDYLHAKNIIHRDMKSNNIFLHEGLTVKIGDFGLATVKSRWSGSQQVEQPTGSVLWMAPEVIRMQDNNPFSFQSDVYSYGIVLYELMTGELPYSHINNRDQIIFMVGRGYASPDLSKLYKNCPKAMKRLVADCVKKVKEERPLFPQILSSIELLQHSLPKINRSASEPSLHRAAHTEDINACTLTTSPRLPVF
# Human PKCδ C1B ZiF domain, sequence (Q05655 231-280): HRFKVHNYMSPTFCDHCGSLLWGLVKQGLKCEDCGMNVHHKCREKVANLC
# Human PKCδ C1A ZiF domain, sequence (Q05655 159-209): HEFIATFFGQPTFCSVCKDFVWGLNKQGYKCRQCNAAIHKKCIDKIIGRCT
structure (smiles),measurement,setting,value
[N-]=[N+]=[N-].[Na+] [sodium azide],Effect on UVB-induced Raf activation,cRaf; sodium azide 100 mM,abolished the Raf activation
CC(=O)N[C@@H](CS)C(=O)O [N-acetylcysteine],Effect on UVB-induced Raf activation,cRaf; N-acetylcysteine 1 mM,abolished the Raf activation
"CC1=C(/C=C/C(C)=C/C=C/C(C)=C/CO)C(C)(C)CCC1 [retinol, all-trans retinol]",Kd,"[1]; Binding constant, cRaf-1 amino acids 136–195, trp fluorescence quench, ± SE",22 ± 3.5 nM
same,Kd,[2],> 500 nM
same,Activation of PKC by phorbol ester,PKCα; 150 nM phorbol ester,not significantly enhanced
same,Increase of PKCα kinase activity at maximum stimulation over unstimulated cells,"PKCα; 3T3 cells, 200 μM H2O2, in the presence of 2 μM retinol, 6 experiments",20 fold
same,Optimum dose for enhancement of PKCα activation,PKCα; data not shown,1 µM
same,Overall retinol enhancement effect on PKCα kinase activity,"PKCα; presence vs absence of retinol, 200 μM H2O2",3 fold
same,Intrinsic PKC activation by retinol alone,PKCα; without H2O2,no intrinsic PKC activation
same,Kd,[3],> 500 nM
same,MAPK activity in retinol-repleted compared with retinol-deficient cultures,"[4]; 300 μM H2O2, peak at 10–15 min, phosphorylated p42",two- to threefold higher
same,"MAPK activation by 5% FBS, retinol-sufficient vs retinol-deficient cultures",[4]; 5% FBS,no differences
same,Kd,[5],18.5 ± 3.7 nM
same,Kd,[6],95.2 ± 1.3 nM
same,Kd,[7],17.3 ± 4 nM
same,Kd,[8],20.7 ± 4 nM
same,Kd,Human Vav C1 ZiF domain,> 500 nM
same,Kd,[9],67.3 ± 1.3 nM
same,Kd,[10],18.1 ± 8 nM
same,Kd,[11],> 500 nM
same,Augmentation of UVB-induced Raf kinase activity,"cRaf; COS cells replenished with 2 μM retinol, UVB",2.2 ± 0.4 fold
same,Kd,Human PKCζ C1 ZiF domain,34.1 ± 6.7 nM
same,Kd,[12],25.8 nM
same,FRET signal,[12]; truncated Gst-Raf Zif136–186 lacking trp 187,did not elicit a FRET signal
same,Kd,[13],17.9 ± 5.1 nM
same,Enhancement of MAPK activation by peroxide,MAPK (phospho-ERK),dose-dependent enhancement
[2H]O[2H] [deuterated water],Effect on UVB-induced Raf activity,cRaf; addition of deuterated water,"distinct, though moderate, enhancement"
"CC(C=CC=C(C)C(O)CO)=CC=C1C(C)=CCCC1(C)C (stereo not shown) [14HRR, 14-hydroxy-retro-retinol]",Binding to native Gst-Raf4–256 (fluorescence quenching),"[1]; 1-μM protein solution, native protein",saturable binding
